Columns and labels:
[1] = molecular target: Cyclin-dependent kinase 2/cyclin E1 (Homo sapiens) (UniProt P24864+P24941); experiment: Inhibition of CDK2/cyclinE (unknown origin) using [gamma-33P]ATP assessed as residual activity at 3 uM; format: protein-complex assay
In short: (§1)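 Radiometric profiling across 288 kinases (261 wild-type, 27 mutant), run as an outsourced service. Inhibition read out as [gamma-33P]ATP incorporation into substrate.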

[2] = molecular target: Rho-associated protein kinase 1 (Homo sapiens) (UniProt Q13464); experiment: Inhibition of ROCK1 (unknown origin) using [gamma-33P]ATP assessed as residual activity at 3 uM
[3] = tested on: Tyrosine-protein kinase ABL1 (Homo sapiens), P00519 [Y253F]; experiment: Inhibition of ABL1 Y253F mutant (unknown origin) using [gamma-33P]ATP assessed as residual activity at 3 uM; in short: as §1
[4] = molecular target: Ribosomal protein S6 kinase alpha-4 (Homo sapiens) (UniProt O75676); experiment: Inhibition of MSK2 (unknown origin) using [gamma-33P]ATP assessed as residual activity at 3 uM
[5] = molecular target: G protein-coupled receptor kinase 5 (Homo sapiens) (UniProt P34947); experiment: Inhibition of GRK5 (unknown origin) using [gamma-33P]ATP assessed as residual activity at 3 uM
In short: (§2)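 Radiometric kinase profiling service covering 288 kinases (261 wild-type, 27 mutant). Inhibition was read as incorporation from [γ-³³P]ATP.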

[6] = molecular target: Casein kinase I isoform gamma-1 (Homo sapiens) (UniProt Q9HCP0); experiment: Inhibition of CK1g1(unknown origin) using [gamma-33P]ATP assessed as residual activity at 3 uM
In short: (§3)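 Reaction Biology HotSpot radiometric profiling panel of 288 kinases (261 wild-type, 27 mutant). Kinase activity was read out by incorporation of [γ-33P]ATP.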

[7] = molecular target: cGMP-dependent protein kinase 2 (Homo sapiens) (UniProt Q13237); experiment: Inhibition of PKG2 (unknown origin) using [gamma-33P]ATP assessed as residual activity at 3 uM
[8] = molecular target: Glycogen synthase kinase-3 alpha (Homo sapiens) (UniProt P49840); experiment: Inhibition of GSK3a (unknown origin) using [gamma-33P]ATP assessed as residual activity at 3 uM; in short: as §2
[9] = molecular target: Homeodomain-interacting protein kinase 2 (Homo sapiens) (UniProt Q9H2X6); experiment: Inhibition of HIPK2 (unknown origin) using [gamma-33P]ATP assessed as residual activity at 3 uM; in short: as §2
[10] = molecular target: Tyrosine-protein kinase Fyn (Homo sapiens, UniProt P06241); experiment: Inhibition of FYN (unknown origin) using [gamma-33P]ATP assessed as residual activity at 3 uM
[11] = molecular target: cGMP-dependent protein kinase 1 (Homo sapiens) (UniProt Q13976); experiment: Inhibition of PKG1a (unknown origin) using [gamma-33P]ATP assessed as residual activity at 3 uM
[12] = molecular target: Ephrin type-B receptor 4 (Homo sapiens) (UniProt P54760); experiment: Inhibition of EPHB4 (unknown origin) using [gamma-33P]ATP assessed as residual activity at 3 uM; in short: as §3
[13] = tested on: Mast/stem cell growth factor receptor Kit (Homo sapiens), P10721 [V560G]; experiment: Inhibition of c-Kit V560G mutant (unknown origin) using [gamma-33P]ATP assessed as residual activity at 3 uM
[14] = molecular target: Myosin light chain kinase, smooth muscle (Homo sapiens, UniProt Q15746); experiment: Inhibition of MLCK (unknown origin) using [gamma-33P]ATP assessed as residual activity at 3 uM
In short: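 Contract radiometric panel screen of 288 kinases (261 wild-type, 27 mutant). Inhibition was read by [gamma-33P]ATP radioactivity incorporation.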

[15] = tested on: Proto-oncogene tyrosine-protein kinase receptor Ret (Homo sapiens), P07949 [V804L]; experiment: Inhibition of RET V804L mutant (unknown origin) using [gamma-33P]ATP assessed as residual activity at 3 uM
[16] = molecular target: Proto-oncogene tyrosine-protein kinase Src (Homo sapiens) (UniProt P12931); experiment: Inhibition of c-Src (unknown origin) using [gamma-33P]ATP assessed as residual activity at 3 uM
[17] = molecular target: Fibroblast growth factor receptor 3 (Homo sapiens) (UniProt P22607); experiment: Inhibition of FGFR3 (unknown origin) using [gamma-33P]ATP assessed as residual activity at 3 uM; in short: as §3
[18] = tested on: Receptor-type tyrosine-protein kinase FLT3 (Homo sapiens), P36888 [D835Y]; experiment: Inhibition of FLT3 D835Y mutant (unknown origin) using [gamma-33P]ATP assessed as residual activity at 3 uM; in short: as §2
[19] = molecular target: MAP kinase-activated protein kinase 2 (Homo sapiens) (UniProt P49137); experiment: Inhibition of MAPKAPK2 (unknown origin) using [gamma-33P]ATP assessed as residual activity at 3 uM; in short: as §2
[20] = molecular target: Rhodopsin kinase GRK7 (Homo sapiens) (UniProt Q8WTQ7); experiment: Inhibition of GRK7 (unknown origin) using [gamma-33P]ATP assessed as residual activity at 3 uM; in short: as §2
[21] = molecular target: SRSF protein kinase 2 (Homo sapiens) (UniProt P78362); experiment: Inhibition of SRPK2 (unknown origin) using [gamma-33P]ATP assessed as residual activity at 3 uM
[22] = molecular target: Serine/threonine-protein kinase PAK 4 (Homo sapiens) (UniProt O96013); experiment: Inhibition of PAK4 (unknown origin) using [gamma-33P]ATP assessed as residual activity at 3 uM
[23] = molecular target: Glycogen synthase kinase-3 beta (Homo sapiens) (UniProt P49841); experiment: Inhibition of GSK3B (unknown origin) using [gamma-33P]ATP assessed as residual activity at 3 uM; in short: as §2
[24] = molecular target: Tyrosine-protein kinase ABL1 (Homo sapiens) (UniProt P00519); experiment: Inhibition of ABL1 (unknown origin) using [gamma-33P]ATP assessed as residual activity at 3 uM; in short: as §1
[25] = molecular target: Serine/threonine-protein kinase Nek9 (Homo sapiens) (UniProt Q8TD19); experiment: Inhibition of NEK9 (unknown origin) using [gamma-33P]ATP assessed as residual activity at 3 uM
[26] = tested on: Tyrosine-protein kinase ABL1 (Homo sapiens), P00519 [T315I]; experiment: Inhibition of ABL1 T315I mutant (unknown origin) using [gamma-33P]ATP assessed as residual activity at 3 uM; in short: as §1
[27] = molecular target: Tyrosine-protein kinase BTK (Homo sapiens) (UniProt Q06187); experiment: Inhibition of BTK (unknown origin) using [gamma-33P]ATP assessed as residual activity at 3 uM; in short: as §1
[28] = molecular target: Calcium/calmodulin-dependent protein kinase type IV (Homo sapiens) (UniProt Q16566); experiment: Inhibition of CAMK4 (unknown origin) using [gamma-33P]ATP assessed as residual activity at 3 uM; in short: as §1
[29] = molecular target: Ephrin type-A receptor 4 (Homo sapiens) (UniProt P54764); experiment: Inhibition of EPHA4 (unknown origin) using [gamma-33P]ATP assessed as residual activity at 3 uM; in short: as §3
[30] = molecular target: Ribosomal protein S6 kinase alpha-3 (Homo sapiens) (UniProt P51812); experiment: Inhibition of RSK2 (unknown origin) using [gamma-33P]ATP assessed as residual activity at 3 uM
[31] = molecular target: Serine/threonine-protein kinase 3 (Homo sapiens) (UniProt Q13188); experiment: Inhibition of MST2 (unknown origin) using [gamma-33P]ATP assessed as residual activity at 3 uM

Sequence of Mast/stem cell growth factor receptor Kit (Homo sapiens), P10721 [V560G] (P10721 whole entry V560G): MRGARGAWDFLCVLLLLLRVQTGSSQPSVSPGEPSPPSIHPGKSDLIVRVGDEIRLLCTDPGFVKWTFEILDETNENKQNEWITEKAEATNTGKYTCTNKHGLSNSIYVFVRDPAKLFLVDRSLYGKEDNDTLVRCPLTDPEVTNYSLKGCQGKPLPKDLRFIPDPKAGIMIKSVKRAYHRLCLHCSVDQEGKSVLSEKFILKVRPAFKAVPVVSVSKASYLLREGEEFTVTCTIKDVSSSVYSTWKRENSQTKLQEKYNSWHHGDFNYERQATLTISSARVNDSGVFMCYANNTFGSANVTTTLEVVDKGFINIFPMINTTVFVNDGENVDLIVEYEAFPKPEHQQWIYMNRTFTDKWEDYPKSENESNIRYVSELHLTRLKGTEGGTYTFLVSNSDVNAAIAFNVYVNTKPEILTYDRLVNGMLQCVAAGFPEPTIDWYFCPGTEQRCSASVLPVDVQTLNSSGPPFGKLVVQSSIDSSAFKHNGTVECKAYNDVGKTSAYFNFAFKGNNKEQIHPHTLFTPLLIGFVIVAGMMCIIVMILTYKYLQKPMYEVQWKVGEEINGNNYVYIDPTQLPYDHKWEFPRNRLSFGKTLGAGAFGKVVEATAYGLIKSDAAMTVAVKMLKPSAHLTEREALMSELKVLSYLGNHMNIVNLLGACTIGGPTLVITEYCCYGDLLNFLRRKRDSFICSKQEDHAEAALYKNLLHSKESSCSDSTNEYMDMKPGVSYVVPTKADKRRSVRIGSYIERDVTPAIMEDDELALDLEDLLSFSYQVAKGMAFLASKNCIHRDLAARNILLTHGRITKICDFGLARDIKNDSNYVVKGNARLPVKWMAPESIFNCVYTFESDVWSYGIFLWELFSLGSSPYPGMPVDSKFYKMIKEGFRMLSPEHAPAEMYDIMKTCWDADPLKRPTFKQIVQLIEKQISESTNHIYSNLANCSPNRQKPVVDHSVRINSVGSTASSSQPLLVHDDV
Sequence of SRSF protein kinase 2 (Homo sapiens) (P78362 whole entry, looked up): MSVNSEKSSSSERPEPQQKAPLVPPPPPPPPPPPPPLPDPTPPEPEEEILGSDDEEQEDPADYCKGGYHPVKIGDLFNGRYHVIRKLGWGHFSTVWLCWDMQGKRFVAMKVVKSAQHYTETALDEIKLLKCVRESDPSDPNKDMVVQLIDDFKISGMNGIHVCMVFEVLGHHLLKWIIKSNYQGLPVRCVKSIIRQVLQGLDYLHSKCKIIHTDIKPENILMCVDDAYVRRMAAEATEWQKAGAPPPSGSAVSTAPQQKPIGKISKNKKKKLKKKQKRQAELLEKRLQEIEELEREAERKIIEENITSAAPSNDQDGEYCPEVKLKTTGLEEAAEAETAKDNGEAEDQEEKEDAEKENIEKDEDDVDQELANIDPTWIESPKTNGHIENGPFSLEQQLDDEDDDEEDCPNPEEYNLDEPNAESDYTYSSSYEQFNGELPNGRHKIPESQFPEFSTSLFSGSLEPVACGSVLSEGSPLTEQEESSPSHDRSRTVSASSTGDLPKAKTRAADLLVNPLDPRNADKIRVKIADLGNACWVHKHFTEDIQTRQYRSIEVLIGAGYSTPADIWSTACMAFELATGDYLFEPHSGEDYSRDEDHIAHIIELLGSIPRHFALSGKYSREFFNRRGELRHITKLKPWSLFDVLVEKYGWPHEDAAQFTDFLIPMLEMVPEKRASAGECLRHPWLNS
Sequence of Rhodopsin kinase GRK7 (Homo sapiens) (Q8WTQ7 whole entry): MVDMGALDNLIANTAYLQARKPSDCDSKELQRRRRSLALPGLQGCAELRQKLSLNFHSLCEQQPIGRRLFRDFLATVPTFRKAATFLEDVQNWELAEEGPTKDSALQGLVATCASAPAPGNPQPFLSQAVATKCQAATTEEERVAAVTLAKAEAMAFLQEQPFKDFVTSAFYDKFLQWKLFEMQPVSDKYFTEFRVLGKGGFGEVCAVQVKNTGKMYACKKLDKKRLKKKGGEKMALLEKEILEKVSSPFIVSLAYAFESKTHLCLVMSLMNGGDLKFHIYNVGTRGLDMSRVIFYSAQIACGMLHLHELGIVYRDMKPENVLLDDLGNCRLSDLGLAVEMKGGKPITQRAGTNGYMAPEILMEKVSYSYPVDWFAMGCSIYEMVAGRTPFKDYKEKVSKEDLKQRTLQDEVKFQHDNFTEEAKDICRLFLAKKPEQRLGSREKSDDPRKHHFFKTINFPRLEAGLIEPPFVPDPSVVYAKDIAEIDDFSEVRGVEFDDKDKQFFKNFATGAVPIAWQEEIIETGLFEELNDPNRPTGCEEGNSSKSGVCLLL
Sequence of Fibroblast growth factor receptor 3 (Homo sapiens) (P22607 23-806 limits assumed): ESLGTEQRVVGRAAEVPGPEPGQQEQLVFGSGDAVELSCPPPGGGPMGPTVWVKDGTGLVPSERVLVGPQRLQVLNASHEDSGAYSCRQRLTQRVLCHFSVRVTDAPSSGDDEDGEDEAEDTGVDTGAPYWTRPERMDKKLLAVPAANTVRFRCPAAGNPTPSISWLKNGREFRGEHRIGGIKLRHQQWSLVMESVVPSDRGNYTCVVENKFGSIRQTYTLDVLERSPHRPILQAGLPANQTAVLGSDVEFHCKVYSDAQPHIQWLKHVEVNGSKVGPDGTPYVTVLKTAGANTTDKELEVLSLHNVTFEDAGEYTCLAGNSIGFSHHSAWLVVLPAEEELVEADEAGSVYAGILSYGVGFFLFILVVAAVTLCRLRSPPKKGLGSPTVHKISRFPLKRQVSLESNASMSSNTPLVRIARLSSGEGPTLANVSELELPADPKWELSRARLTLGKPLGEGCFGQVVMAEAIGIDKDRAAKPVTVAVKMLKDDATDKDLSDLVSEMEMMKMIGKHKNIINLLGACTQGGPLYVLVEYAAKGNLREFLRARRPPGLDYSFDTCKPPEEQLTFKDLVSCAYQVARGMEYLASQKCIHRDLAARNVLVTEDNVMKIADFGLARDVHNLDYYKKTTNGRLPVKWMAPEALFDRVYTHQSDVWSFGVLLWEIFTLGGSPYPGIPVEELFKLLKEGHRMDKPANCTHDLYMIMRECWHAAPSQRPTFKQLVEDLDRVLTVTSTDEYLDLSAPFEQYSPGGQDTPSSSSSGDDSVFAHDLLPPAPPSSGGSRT
Sequence of Proto-oncogene tyrosine-protein kinase receptor Ret (Homo sapiens), P07949 [V804L] (P07949 whole entry V804L): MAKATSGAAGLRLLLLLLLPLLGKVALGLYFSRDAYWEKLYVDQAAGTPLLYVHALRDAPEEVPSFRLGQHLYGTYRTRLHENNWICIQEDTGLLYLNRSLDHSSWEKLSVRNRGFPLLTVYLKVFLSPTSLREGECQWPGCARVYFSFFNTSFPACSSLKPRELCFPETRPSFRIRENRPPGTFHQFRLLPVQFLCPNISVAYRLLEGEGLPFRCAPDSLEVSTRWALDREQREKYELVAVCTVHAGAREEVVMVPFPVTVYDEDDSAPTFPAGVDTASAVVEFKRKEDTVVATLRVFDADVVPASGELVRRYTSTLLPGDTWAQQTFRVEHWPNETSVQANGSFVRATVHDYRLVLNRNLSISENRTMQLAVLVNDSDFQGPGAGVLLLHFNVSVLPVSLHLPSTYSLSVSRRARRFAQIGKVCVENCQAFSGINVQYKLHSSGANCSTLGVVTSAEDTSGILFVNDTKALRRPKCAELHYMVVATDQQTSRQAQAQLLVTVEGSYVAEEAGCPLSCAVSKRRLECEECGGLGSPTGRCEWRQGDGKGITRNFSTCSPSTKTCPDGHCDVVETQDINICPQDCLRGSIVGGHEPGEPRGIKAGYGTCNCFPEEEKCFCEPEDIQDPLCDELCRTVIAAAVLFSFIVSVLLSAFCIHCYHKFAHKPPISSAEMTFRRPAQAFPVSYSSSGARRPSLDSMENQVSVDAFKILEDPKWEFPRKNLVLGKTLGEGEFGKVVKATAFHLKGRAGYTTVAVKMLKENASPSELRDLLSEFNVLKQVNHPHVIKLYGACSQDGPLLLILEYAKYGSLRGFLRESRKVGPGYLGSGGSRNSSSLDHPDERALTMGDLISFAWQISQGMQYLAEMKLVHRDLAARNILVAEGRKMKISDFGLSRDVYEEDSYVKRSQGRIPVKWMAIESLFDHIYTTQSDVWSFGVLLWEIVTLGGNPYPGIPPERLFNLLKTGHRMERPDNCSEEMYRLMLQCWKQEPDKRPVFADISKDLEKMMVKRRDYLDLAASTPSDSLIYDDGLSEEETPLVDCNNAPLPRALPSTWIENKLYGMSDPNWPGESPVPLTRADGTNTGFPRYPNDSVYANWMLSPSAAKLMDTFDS
Sequence of Tyrosine-protein kinase Fyn (P06241 2-537 limits assumed): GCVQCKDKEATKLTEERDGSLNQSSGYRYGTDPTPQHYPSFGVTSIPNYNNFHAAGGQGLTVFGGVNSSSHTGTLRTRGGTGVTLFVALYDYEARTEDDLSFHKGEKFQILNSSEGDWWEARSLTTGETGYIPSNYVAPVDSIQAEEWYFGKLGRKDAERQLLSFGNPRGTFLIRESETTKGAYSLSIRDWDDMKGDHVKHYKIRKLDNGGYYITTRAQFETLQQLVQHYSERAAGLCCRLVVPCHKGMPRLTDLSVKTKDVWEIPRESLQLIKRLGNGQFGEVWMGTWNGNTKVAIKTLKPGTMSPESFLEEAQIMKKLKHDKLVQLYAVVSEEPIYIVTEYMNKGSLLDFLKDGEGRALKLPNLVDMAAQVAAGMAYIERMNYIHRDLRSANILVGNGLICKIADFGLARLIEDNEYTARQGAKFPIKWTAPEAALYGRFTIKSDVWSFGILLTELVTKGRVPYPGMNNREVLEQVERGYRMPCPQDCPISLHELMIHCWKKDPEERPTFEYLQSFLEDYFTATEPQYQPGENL
Sequence of Casein kinase I isoform gamma-1 (Homo sapiens) (Q9HCP0 whole entry, looked up, canonical isoform): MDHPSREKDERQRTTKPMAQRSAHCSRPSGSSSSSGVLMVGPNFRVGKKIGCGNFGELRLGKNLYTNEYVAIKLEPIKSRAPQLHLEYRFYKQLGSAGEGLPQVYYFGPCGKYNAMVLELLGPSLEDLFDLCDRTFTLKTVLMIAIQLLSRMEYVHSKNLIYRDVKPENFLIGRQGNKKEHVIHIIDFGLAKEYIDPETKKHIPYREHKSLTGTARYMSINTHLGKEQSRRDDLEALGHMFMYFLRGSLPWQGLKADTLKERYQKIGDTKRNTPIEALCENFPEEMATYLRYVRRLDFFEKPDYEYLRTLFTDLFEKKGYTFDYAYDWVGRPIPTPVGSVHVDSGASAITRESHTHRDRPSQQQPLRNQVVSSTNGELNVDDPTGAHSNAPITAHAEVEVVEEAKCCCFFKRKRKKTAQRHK

CCc1ccc(-c2ccc3c(c2)-c2[nH]ncc2S(=O)(=O)N3C)cc1
Activity [1]: 91% | Activity [2]: 94% | Activity [3]: 68% | Activity [4]: 98% | Activity [5]: 103% | Activity [6]: 94% | Activity [7]: 93% | Activity [8]: 81% | Activity [9]: 101% | Activity [10]: 39% | Activity [11]: 95% | Activity [12]: 78% | Activity [13]: 72% | Activity [14]: 45% | Activity [15]: 94% | Activity [16]: 58% | Activity [17]: 91% | Activity [18]: 52% | Activity [19]: 97% | Activity [20]: 85% | Activity [21]: 102% | Activity [22]: 97% | Activity [23]: 103% | Activity [24]: 63% | Activity [25]: 78% | Activity [26]: 93% | Activity [27]: 95% | Activity [28]: 95% | Activity [29]: 95% | Activity [30]: 84% | Activity [31]: 78%
